Assay results as given in ChEMBL document CHEMBL3817818, “Synthesis and evaluation of fluorescent Pam3Cys peptide conjugates” (Bioorg Med Chem Lett, 2016).
The source made the active and inactive calls. The rule behind the calls is not given here. Where a SMILES comes first, the peptide text is derived from it. The star is where a group is joined. Propyl(2R-PamO,3-PamO) = CCCCCCCCCCCCCCCC(=O)OC[C@H](C*)OC(=O)CCCCCCCCCCCCCCC; X1 = CCCCCCCCCCCCCCCC(=O)OC[C@@H](C*)OC(=O)CCCCCCCCCCCCCCC; Palmitoyl = CCCCCCCCCCCCCCCC(=O)*

What was measured:
[1] = target: Toll-like receptor 2 (Homo sapiens) (UniProt O60603); experiment: Agonist activity at human TLR2 expressed in HEK cells assessed as increase in IL-8 production at 100 ng/ml incubated for 24 hrs by ELISA; format: cell-based; details: HEK293
Procedure, shortened: (§1)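 HEK cells transfected with human TLR2 were incubated 24 h with conjugates at 100–25 nM, or with Pam₃CysSK₄ at 100 ng/mL. Receptor activation was read as IL-8 produced in the assay. Error bars are SD.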

[2] = target: Toll-like receptor 2 (Mus musculus) (UniProt Q9QUN7); experiment: Agonist activity at TLR2 in H-2b harboring B6 mouse DC assessed as cell maturation by measuring increase in IL-12 p40 production at 0.0625 to 1 uM incubated for 48 hrs by sandwich ELISA
Procedure, shortened: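 Supernatants were harvested and IL-12 secretion measured by ELISA. Data shown are one representative of three independent experiments.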

[3] = target: Toll-like receptor 4 (Homo sapiens) (UniProt O00206); experiment: Agonist activity at human TLR4 expressed in HEK cells assessed as increase in IL-8 production at 25 to 100 nM incubated for 24 hrs by ELISA; format: cell-based; details: HEK293
[4] = target: Toll-like receptor 2 (Homo sapiens) (UniProt O60603); experiment: Agonist activity at human TLR2 expressed in HEK cells assessed as increase in IL-8 production at 25 to 100 nM incubated for 24 hrs by ELISA; format: cell-based; details: HEK293; procedure, shortened: as §1
[5] = Aqueous solubility of compound; format: physicochemical; details: buffer
[6] = Drug uptake in H-2b harboring B6 mouse DC at 1 uM after 15 mins by confocal microscopic analysis; format: ADME; details: in vitro, 0.25 h
Procedure, shortened: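 Dendritic cells were exposed to conjugate for 15 min. Uptake and intracellular localisation were imaged by confocal laser scanning microscopy. Images are representative of multiple cells in at least 3 experiments.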

Chain of Toll-like receptor 2 (Homo sapiens) (O60603 whole entry): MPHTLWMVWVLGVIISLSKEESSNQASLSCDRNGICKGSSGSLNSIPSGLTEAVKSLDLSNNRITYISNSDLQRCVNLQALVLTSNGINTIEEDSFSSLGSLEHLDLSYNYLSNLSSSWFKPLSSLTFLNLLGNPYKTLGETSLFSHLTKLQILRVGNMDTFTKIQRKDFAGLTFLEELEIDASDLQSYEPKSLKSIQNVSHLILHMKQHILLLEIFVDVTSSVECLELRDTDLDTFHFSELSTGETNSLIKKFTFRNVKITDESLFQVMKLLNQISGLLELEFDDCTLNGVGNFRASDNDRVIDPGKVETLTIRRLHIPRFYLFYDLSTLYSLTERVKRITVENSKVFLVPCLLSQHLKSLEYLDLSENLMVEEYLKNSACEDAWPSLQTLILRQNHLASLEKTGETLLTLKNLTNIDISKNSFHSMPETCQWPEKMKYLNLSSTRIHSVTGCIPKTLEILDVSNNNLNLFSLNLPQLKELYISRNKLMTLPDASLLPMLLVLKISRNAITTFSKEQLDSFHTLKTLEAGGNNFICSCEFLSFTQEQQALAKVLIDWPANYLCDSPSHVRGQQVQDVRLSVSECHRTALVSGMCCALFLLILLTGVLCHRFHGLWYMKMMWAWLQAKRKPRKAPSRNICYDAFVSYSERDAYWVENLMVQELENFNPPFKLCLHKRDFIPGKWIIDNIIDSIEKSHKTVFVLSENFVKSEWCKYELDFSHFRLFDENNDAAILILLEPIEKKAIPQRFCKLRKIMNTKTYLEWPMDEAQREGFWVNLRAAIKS
Chain of Toll-like receptor 4 (Homo sapiens) (O00206 whole entry): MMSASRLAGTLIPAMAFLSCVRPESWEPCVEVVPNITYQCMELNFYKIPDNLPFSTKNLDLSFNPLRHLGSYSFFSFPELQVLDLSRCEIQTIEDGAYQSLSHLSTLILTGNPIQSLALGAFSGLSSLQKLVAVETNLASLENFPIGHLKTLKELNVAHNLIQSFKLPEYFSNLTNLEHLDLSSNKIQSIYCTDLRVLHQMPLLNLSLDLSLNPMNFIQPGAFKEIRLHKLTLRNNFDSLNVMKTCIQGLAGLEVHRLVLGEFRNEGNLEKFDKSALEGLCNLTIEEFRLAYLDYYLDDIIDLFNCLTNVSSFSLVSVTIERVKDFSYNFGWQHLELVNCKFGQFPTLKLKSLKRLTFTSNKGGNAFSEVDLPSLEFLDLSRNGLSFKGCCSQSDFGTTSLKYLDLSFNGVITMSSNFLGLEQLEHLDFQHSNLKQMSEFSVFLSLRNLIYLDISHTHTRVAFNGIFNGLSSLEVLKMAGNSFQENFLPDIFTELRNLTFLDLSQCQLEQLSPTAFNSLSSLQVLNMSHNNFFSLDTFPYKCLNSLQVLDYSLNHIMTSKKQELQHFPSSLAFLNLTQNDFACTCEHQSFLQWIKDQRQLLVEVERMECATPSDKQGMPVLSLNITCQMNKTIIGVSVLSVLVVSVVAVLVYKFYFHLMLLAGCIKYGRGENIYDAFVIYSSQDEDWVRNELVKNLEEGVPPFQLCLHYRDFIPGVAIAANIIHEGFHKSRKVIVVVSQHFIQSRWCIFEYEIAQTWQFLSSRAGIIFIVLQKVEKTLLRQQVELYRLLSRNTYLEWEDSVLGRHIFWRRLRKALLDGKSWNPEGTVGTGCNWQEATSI
Chain of Toll-like receptor 2 (Mus musculus) (Q9QUN7 whole entry): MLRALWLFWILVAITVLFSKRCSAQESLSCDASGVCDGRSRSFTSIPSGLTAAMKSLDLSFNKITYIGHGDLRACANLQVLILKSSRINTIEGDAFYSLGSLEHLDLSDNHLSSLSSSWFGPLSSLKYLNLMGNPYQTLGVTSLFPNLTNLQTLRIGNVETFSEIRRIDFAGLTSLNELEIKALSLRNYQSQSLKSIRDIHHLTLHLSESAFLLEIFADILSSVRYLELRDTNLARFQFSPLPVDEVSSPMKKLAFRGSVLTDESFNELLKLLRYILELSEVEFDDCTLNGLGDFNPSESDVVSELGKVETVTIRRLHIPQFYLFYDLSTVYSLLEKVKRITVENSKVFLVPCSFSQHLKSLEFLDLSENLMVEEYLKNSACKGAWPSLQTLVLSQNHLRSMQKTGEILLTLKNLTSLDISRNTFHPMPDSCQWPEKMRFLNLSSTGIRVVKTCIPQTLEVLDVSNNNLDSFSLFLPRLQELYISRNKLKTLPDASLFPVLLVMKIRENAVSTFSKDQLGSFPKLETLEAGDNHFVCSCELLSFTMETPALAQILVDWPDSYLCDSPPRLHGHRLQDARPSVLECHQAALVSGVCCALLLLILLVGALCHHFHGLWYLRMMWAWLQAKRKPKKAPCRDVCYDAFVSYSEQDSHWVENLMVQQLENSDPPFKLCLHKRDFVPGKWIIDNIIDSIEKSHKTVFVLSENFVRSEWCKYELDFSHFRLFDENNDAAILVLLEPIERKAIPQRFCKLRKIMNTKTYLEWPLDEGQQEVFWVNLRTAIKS

## CCCCCCCCCCCCCCCC(=O)N[C@@H](CSC[C@@H](COC(=O)CCCCCCCCCCCCCCC)OC(=O)CCCCCCCCCCCCCCC)C(=O)N[C@@H](CO)C(=O)N[C@@H](CCCCN)C(=O)N[C@@H](CCCCN)C(=O)N[C@@H](CCCCN)C(=O)N[C@@H](CCCCN)C(=O)O (Palmitoyl-C(Propyl(2R-PamO,3-PamO))SKKKK-OH)
[1]
  Activity: Active

## CCCCCCCCCCCCCCCC(=O)N[C@@H](CSC[C@@H](COC(=O)CCCCCCCCCCCCCCC)OC(=O)CCCCCCCCCCCCCCC)C(=O)N[C@@H](CO)C(=O)N[C@@H](CCCCN)C(=O)N[C@@H](CCCCN)C(=O)N[C@@H](CCCCN)C(=O)N[C@@H](CCCCN)C(=O)N[C@@H](CC(=O)O)C(=O)N[C@@H](CCC(=O)O)C(=O)N[C@H](C(=O)N[C@@H](CO)C(=O)NCC(=O)N[C@@H](CC(C)C)C(=O)N[C@@H](CCC(=O)O)C(=O)N[C@@H](CCC(N)=O)C(=O)N[C@@H](CC(C)C)C(=O)N[C@@H](CCC(=O)O)C(=O)N[C@@H](CO)C(=O)N[C@H](C(=O)N[C@H](C(=O)N[C@@H](CC(N)=O)C(=O)N[C@@H](Cc1ccccc1)C(=O)N[C@@H](CCC(=O)O)C(=O)N[C@@H](CCCCN)C(=O)N[C@@H](CC(C)C)C(=O)O)[C@@H](C)CC)[C@@H](C)CC)C(C)C (Palmitoyl-C(Propyl(2R-PamO,3-PamO))SKKKKDEVSGLEQLESIINFEKL-OH)
[2]
  Activity: Active
[3]
  Activity: inactive
[4]
  Activity: Active

## CCCCCCCCCCCCCCCC(=O)N[C@H](CSC[C@H](COC(=O)CCCCCCCCCCCCCCC)OC(=O)CCCCCCCCCCCCCCC)C(=O)N[C@H](CO)C(=O)N[C@H](CCCCN)C(=O)N[C@H](CCCCN)C(=O)N[C@H](CCCCN)C(=O)N[C@H](CCCCN)C(=O)N[C@H](CC(=O)O)C(=O)N[C@H](CCC(=O)O)C(=O)N[C@@H](C(=O)N[C@H](CO)C(=O)NCC(=O)N[C@H](CC(C)C)C(=O)N[C@H](CCC(=O)O)C(=O)N[C@H](CCC(N)=O)C(=O)N[C@H](CC(C)C)C(=O)N[C@H](CCC(=O)O)C(=O)N[C@H](CO)C(=O)N[C@@H](C(=O)N[C@@H](C(=O)N[C@H](CC(N)=O)C(=O)N[C@H](Cc1ccccc1)C(=O)N[C@@H](CCC(=O)O)C(=O)N[C@H](CCCCn1nnc2c1CC[C@@H]1[C@H](CC2)[C@@H]1COC(=O)NCCOCCOCCNC(=O)c1ccc(-c2c3ccc(=[N+](C)C)cc-3oc3cc(N(C)C)ccc23)c(C(=O)[O-])c1)C(=O)N[C@@H](CC(C)C)C(=O)O)[C@@H](C)CC)[C@@H](C)CC)C(C)C
[5]
  solubility: Insoluble
[2]
  Activity: Active

## CCCCCCCCCCCCCCCC(=O)N[C@@H](CSC[C@H](COC(=O)CCCCCCCCCCCCCCC)OC(=O)CCCCCCCCCCCCCCC)C(=O)N[C@@H](CO)C(=O)N[C@@H](CCCCN)C(=O)N[C@@H](CCCCN)C(=O)N[C@@H](CCCCN)C(=O)N[C@@H](CCCCN)C(=O)N[C@@H](CC(=O)O)C(=O)N[C@@H](CCC(=O)O)C(=O)N[C@H](C(=O)N[C@@H](CO)C(=O)NCC(=O)N[C@@H](CC(C)C)C(=O)N[C@@H](CCC(=O)O)C(=O)N[C@@H](CCC(N)=O)C(=O)N[C@@H](CC(C)C)C(=O)N[C@@H](CCC(=O)O)C(=O)N[C@@H](CO)C(=O)N[C@H](C(=O)N[C@H](C(=O)N[C@@H](CC(N)=O)C(=O)N[C@@H](Cc1ccccc1)C(=O)N[C@H](CCC(=O)O)C(=O)N[C@@H](CCCCn1nnc2c1CC[C@H]1[C@@H](CC2)[C@H]1COC(=O)NCCOCCOCCNC(=O)CCCC[N+]1=C(/C=C/C=C/C=C2\N(C)c3ccccc3C2(C)C)C(C)(C)c2ccccc21)C(=O)N[C@H](CC(C)C)C(=O)O)[C@H](C)CC)[C@H](C)CC)C(C)C
[2]
  Activity: inactive
[3]
  Activity: inactive
[4]
  Activity: inactive

## CCCCCCCCCCCCCCCC(=O)N[C@@H](CSC[C@H](COC(=O)CCCCCCCCCCCCCCC)OC(=O)CCCCCCCCCCCCCCC)C(=O)N[C@@H](CO)C(=O)N[C@@H](CCCCN)C(=O)N[C@@H](CCCCN)C(=O)N[C@@H](CCCCN)C(=O)N[C@@H](CCCCN)C(=O)N[C@@H](CC(=O)O)C(=O)N[C@@H](CCC(=O)O)C(=O)N[C@H](C(=O)N[C@@H](CO)C(=O)NCC(=O)N[C@@H](CC(C)C)C(=O)N[C@@H](CCC(=O)O)C(=O)N[C@@H](CCC(N)=O)C(=O)N[C@@H](CC(C)C)C(=O)N[C@@H](CCC(=O)O)C(=O)N[C@@H](CO)C(=O)N[C@H](C(=O)N[C@H](C(=O)N[C@@H](CC(N)=O)C(=O)N[C@@H](Cc1ccccc1)C(=O)N[C@@H](CCC(=O)O)C(=O)N[C@@H](CCCCn1nnc2c1CC[C@H]1[C@@H](CC2)[C@H]1COC(=O)NCCOCCOCCNC(=O)CCCC[N+]1=C(/C=C/C=C/C=C2\N(C)c3ccccc3C2(C)C)C(C)(C)c2ccccc21)C(=O)N[C@@H](CC(C)C)C(=O)O)[C@@H](C)CC)[C@@H](C)CC)C(C)C
[6]
  Drug uptake: Active

## CCCCCCCCCCCCCCCC(=O)N[C@@H](CSC[C@@H](COC(=O)CCCCCCCCCCCCCCC)OC(=O)CCCCCCCCCCCCCCC)C(=O)N[C@@H](CO)C(=O)N[C@@H](CCCCN)C(=O)N[C@@H](CCCCN)C(=O)N[C@@H](CCCCN)C(=O)N[C@@H](CCCCN)C(=O)N[C@@H](CC(=O)O)C(=O)N[C@@H](CCC(=O)O)C(=O)N[C@H](C(=O)N[C@@H](CO)C(=O)NCC(=O)N[C@@H](CC(C)C)C(=O)N[C@@H](CCC(=O)O)C(=O)N[C@@H](CCC(N)=O)C(=O)N[C@@H](CC(C)C)C(=O)N[C@@H](CCC(=O)O)C(=O)N[C@@H](CO)C(=O)N[C@H](C(=O)N[C@H](C(=O)N[C@@H](CC(N)=O)C(=O)N[C@@H](Cc1ccccc1)C(=O)N[C@H](CCC(=O)O)C(=O)N[C@@H](CCCCn1nnc2c1CC[C@H]1[C@@H](CC2)[C@H]1COC(=O)NCCOCCOCCNC(=O)CCCC[N+]1=C(/C=C/C=C/C=C2\N(C)c3ccccc3C2(C)C)C(C)(C)c2ccccc21)C(=O)N[C@H](CC(C)C)C(=O)O)[C@H](C)CC)[C@H](C)CC)C(C)C
[2]
  Activity: Active
[3]
  Activity: inactive
[4]
  Activity: Active

## CCCCCCCCCCCCCCCC(=O)N[C@H](CSC[C@@H](COC(=O)CCCCCCCCCCCCCCC)OC(=O)CCCCCCCCCCCCCCC)C(=O)N[C@H](CO)C(=O)N[C@H](CCCCN)C(=O)N[C@H](CCCCN)C(=O)N[C@H](CCCCN)C(=O)N[C@H](CCCCN)C(=O)N[C@H](CC(=O)O)C(=O)N[C@H](CCC(=O)O)C(=O)N[C@@H](C(=O)N[C@H](CO)C(=O)NCC(=O)N[C@H](CC(C)C)C(=O)N[C@H](CCC(=O)O)C(=O)N[C@H](CCC(N)=O)C(=O)N[C@H](CC(C)C)C(=O)N[C@H](CCC(=O)O)C(=O)N[C@H](CO)C(=O)N[C@@H](C(=O)N[C@@H](C(=O)N[C@H](CC(N)=O)C(=O)N[C@H](Cc1ccccc1)C(=O)N[C@@H](CCC(=O)O)C(=O)N[C@H](CCCCn1nnc2c1CC[C@@H]1[C@H](CC2)[C@@H]1COC(=O)NCCOCCOCCNC(=O)c1ccc(-c2c3ccc(=[N+](C)C)cc-3oc3cc(N(C)C)ccc23)c(C(=O)[O-])c1)C(=O)N[C@@H](CC(C)C)C(=O)O)[C@@H](C)CC)[C@@H](C)CC)C(C)C
[5]
  solubility: Insoluble
[2]
  Activity: inactive

## CCCCCCCCCCCCCCCC(=O)N[C@@H](CSC[C@@H](COC(=O)CCCCCCCCCCCCCCC)OC(=O)CCCCCCCCCCCCCCC)C(=O)N[C@@H](CO)C(=O)N[C@@H](CCCCN)C(=O)N[C@@H](CCCCN)C(=O)N[C@@H](CCCCN)C(=O)N[C@@H](CCCCN)C(=O)N[C@@H](CC(=O)O)C(=O)N[C@@H](CCC(=O)O)C(=O)N[C@H](C(=O)N[C@@H](CO)C(=O)NCC(=O)N[C@@H](CC(C)C)C(=O)N[C@@H](CCC(=O)O)C(=O)N[C@@H](CCC(N)=O)C(=O)N[C@@H](CC(C)C)C(=O)N[C@@H](CCC(=O)O)C(=O)N[C@@H](CO)C(=O)N[C@H](C(=O)N[C@H](C(=O)N[C@@H](CC(N)=O)C(=O)N[C@@H](Cc1ccccc1)C(=O)N[C@@H](CCC(=O)O)C(=O)N[C@@H](CCCCn1nnc2c1CC[C@H]1[C@@H](CC2)[C@H]1COC(=O)NCCOCCOCCNC(=O)CCCC[N+]1=C(/C=C/C=C/C=C2\N(C)c3ccccc3C2(C)C)C(C)(C)c2ccccc21)C(=O)N[C@@H](CC(C)C)C(=O)O)[C@@H](C)CC)[C@@H](C)CC)C(C)C
[6]
  Drug uptake: Active

## CCCCCCCCCCCCCCCC(=O)N[C@@H](CSC[C@H](COC(=O)CCCCCCCCCCCCCCC)OC(=O)CCCCCCCCCCCCCCC)C(=O)N[C@@H](CO)C(=O)N[C@@H](CCCCN)C(=O)N[C@@H](CCCCN)C(=O)N[C@@H](CCCCN)C(=O)N[C@@H](CCCCN)C(=O)N[C@@H](CC(=O)O)C(=O)N[C@@H](CCC(=O)O)C(=O)N[C@H](C(=O)N[C@@H](CO)C(=O)NCC(=O)N[C@@H](CC(C)C)C(=O)N[C@@H](CCC(=O)O)C(=O)N[C@@H](CCC(N)=O)C(=O)N[C@@H](CC(C)C)C(=O)N[C@@H](CCC(=O)O)C(=O)N[C@@H](CO)C(=O)N[C@H](C(=O)N[C@H](C(=O)N[C@@H](CC(N)=O)C(=O)N[C@@H](Cc1ccccc1)C(=O)N[C@@H](CCC(=O)O)C(=O)N[C@@H](CCCCN)C(=O)N[C@@H](CC(C)C)C(=O)O)[C@@H](C)CC)[C@@H](C)CC)C(C)C (Palmitoyl-C(X1)SKKKKDEVSGLEQLESIINFEKL-OH)
[2]
  Activity: inactive
[3]
  Activity: inactive
[4]
  Activity: inactive
